Experiment [1] deals with T1, Secretory phospholipase A2 (Homo sapiens) (UniProt Q5R387+Q9NZK7+P14555+Q9BZM2+Q9UNK4+P39877+O15496+P04054+Q9NZ20+Q9BZM1+Q9BX93).
Experiment [2] has as its target T1, Secretory phospholipase A2 (Homo sapiens). The source holds these as a separate data set.
The target of experiment [3] is T2, 85/88 kDa calcium-independent phospholipase A2 (Homo sapiens) (UniProt O60733).
T2 sequence (whole entry): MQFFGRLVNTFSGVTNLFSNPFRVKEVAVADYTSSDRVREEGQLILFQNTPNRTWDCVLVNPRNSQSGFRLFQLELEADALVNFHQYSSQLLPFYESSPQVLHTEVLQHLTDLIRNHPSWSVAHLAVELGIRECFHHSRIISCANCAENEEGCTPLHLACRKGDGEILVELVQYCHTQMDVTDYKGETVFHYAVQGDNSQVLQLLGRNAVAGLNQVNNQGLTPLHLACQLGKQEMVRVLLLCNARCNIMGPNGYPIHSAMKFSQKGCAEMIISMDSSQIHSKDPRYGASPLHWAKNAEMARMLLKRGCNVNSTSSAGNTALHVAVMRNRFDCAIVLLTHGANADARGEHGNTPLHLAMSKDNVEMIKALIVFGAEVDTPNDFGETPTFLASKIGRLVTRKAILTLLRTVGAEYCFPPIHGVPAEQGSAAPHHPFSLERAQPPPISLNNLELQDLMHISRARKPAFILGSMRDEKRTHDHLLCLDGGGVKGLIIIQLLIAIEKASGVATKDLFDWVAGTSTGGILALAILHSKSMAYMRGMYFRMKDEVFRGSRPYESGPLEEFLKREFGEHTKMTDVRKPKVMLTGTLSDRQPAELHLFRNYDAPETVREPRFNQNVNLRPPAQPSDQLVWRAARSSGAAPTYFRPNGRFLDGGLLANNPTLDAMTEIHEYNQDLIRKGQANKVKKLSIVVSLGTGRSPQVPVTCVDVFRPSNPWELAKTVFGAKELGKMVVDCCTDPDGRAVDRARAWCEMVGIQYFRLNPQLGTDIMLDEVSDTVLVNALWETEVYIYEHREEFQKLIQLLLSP
In words: (§1) Inhibition of human recombinant calcium-independent PLA2 using PAPE as substrate assessed as assessed as reduction in free AA formation after 30 mins in presence of equal molar mixture of PAPA/PAPC/PAPE/PAPG/PAPS/PLPC by HPLC-MS analysis. An outline of the steps:
(§2)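 The iPLA2 substrate was an equimolar mixture of PAPA, PAPC, PAPE, PAPG and PAPS (100 µM total) with 400 µM C12E8. Buffer was 100 mM HEPES pH 7.5, 2 mM ATP and 4 mM DTT; 30 min at 40 °C. Each 16:0 lysophospholipid was quantified in positive ion mode; free AA, common to all five substrates, in negative ion mode.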

Experiment [4] deals with T2, 85/88 kDa calcium-independent phospholipase A2 (Homo sapiens). In words: (§3) Inhibition of human recombinant calcium-independent PLA2 using PAPG as substrate assessed as reduction in 16:0 […] formation after 30 mins in presence of equal molar mixture of PAPA/PAPC/PAPE/PAPG/PAPS/PLPC by HPLC-MS analysis.
For experiment [5], the target named is T1, Secretory phospholipase A2 (Homo sapiens). This is another data set of the same source.
Experiment [6] has as its target Cytosolic phospholipase A2 (Homo sapiens) (UniProt P47712). In words: Inhibition of human recombinant cytosolic PLA2 using PAPA as substrate assessed as reduction in free FA formation after 30 mins in presence of equal molar mixture of PAPA/PAPC/PAPE/PAPG/PAPS/PLPC by HPLC-MS analysis.
Experiment [7] addresses 85/88 kDa calcium-independent phospholipase A2 (Homo sapiens) (UniProt O60733). Put plainly: Inhibition of human recombinant calcium-independent PLA2 using PAPS as substrate assessed as reduction in 16:0 LPS formation after 30 mins in presence of equal molar mixture of PAPA/PAPC/PAPE/PAPG/PAPS/PLPC by HPLC-MS analysis.
The target in experiment [8] is T3, Cytosolic phospholipase A2 (Homo sapiens) (UniProt P47712).
T3 sequence (whole entry): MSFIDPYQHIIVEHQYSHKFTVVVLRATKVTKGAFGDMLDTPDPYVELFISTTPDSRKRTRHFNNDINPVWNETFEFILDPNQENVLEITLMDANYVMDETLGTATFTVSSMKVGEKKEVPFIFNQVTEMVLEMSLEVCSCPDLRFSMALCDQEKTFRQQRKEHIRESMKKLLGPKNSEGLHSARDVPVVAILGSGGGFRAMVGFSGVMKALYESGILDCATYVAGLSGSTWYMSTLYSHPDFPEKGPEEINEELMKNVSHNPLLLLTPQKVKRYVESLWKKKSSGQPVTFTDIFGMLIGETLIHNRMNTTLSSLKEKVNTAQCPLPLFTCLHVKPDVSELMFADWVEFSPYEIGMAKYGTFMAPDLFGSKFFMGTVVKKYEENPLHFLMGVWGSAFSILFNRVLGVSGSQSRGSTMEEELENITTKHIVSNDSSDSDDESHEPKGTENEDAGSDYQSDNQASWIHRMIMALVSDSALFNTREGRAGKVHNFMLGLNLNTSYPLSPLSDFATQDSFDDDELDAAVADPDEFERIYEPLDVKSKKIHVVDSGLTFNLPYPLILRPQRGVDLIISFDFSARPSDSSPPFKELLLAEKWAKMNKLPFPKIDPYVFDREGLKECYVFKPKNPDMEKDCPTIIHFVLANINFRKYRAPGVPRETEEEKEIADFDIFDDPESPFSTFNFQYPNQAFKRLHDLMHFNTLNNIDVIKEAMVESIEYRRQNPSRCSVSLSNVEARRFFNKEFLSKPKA
In words: Inhibition of human recombinant cPLA2 assessed as reduction in 16:0 LPC formation after 30 mins by HPLC-MS analysis. The method in brief: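 Human recombinant group IVA cPLA2 in mixed micelles with 97 µM PAPC plus 3 µM PI(4,5)P2 (100 µM total phospholipid) and 400 µM C12E8. Buffer was 100 mM HEPES pH 7.5, 90 µM CaCl2 and 2 mM DTT; incubation 30 min at 40 °C. 16:0 LPC was read by HILIC-MRM (positive ion) and free AA by C18 LC-MS (negative ion).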

Experiment [9] concerns the target T2, 85/88 kDa calcium-independent phospholipase A2 (Homo sapiens). In words: (§4) Inhibition of human recombinant calcium-independent PLA2 using PAPA as substrate assessed as reduction in […] after 30 mins by HPLC-MS analysis.
In experiment [10] the target is T4, 85/88 kDa calcium-independent phospholipase A2 (Homo sapiens, UniProt O60733).
T4 sequence (O60733 whole entry): T2 sequence (whole entry)
Put plainly: Inhibition of human recombinant calcium-independent PLA2 using PLPC as substrate assessed as reduction in 16:0 LPC formation after 30 mins by HPLC-MS analysis. The method in brief:
(§5)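 Human recombinant group VIA iPLA2 acted on 100 µM single phospholipid (PAPC or PLPC) in 400 µM C12E8 mixed micelles. Buffer was 100 mM HEPES pH 7.5, 2 mM ATP and 4 mM DTT; incubation 30 min at 40 °C. 16:0 LPC was read by HILIC-MRM in positive ion mode; free AA or LA by C18 LC-MS in negative ion mode.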

The target in experiment [11] is T2, 85/88 kDa calcium-independent phospholipase A2 (Homo sapiens). Put plainly: (§6) Inhibition of human recombinant iPLA2 assessed as reduction in free FA formation after 30 mins by HPLC-MS analysis. The method in brief: as §5
Experiment [12] concerns the target T4, 85/88 kDa calcium-independent phospholipase A2. The description is as §6. An outline of the steps: as §5
In experiment [13] the target is T2, 85/88 kDa calcium-independent phospholipase A2 (Homo sapiens). In words: Inhibition of human recombinant calcium-independent PLA2 using PAPE as substrate assessed as reduction in 16:0 LPE formation after 30 mins in presence of equal molar mixture of PAPA/PAPC/PAPE/PAPG/PAPS/PLPC by HPLC-MS analysis. An outline of the steps:
as §2

The target in experiment [14] is T4, 85/88 kDa calcium-independent phospholipase A2. Put plainly: Inhibition of human recombinant calcium-independent PLA2 using PAPS as substrate assessed as reduction in […] after 30 mins in presence of equal molar mixture of PAPA/PAPC/PAPE/PAPG/PAPS/PLPC by HPLC-MS analysis.
Experiment [15] has the same target. In words: Inhibition of human recombinant calcium-independent PLA2 using PLPC as substrate assessed as reduction in free LA formation after 30 mins by HPLC-MS analysis.
The target is the same in experiment [16]. Described as §1. The method in brief:
as §2

For experiment [17] the target is unchanged. Put plainly: Inhibition of human recombinant calcium-independent PLA2 using PAPC as substrate assessed as reduction in free AA formation after 30 mins by HPLC-MS analysis. The method in brief:
as §5

For experiment [18] the target is unchanged. Put plainly: Inhibition of human recombinant calcium-independent PLA2 using PAPE as substrate assessed as reduction in […] after 30 mins in presence of equal molar mixture of PAPA/PAPC/PAPE/PAPG/PAPS/PLPC by HPLC-MS analysis.
Experiment [19] has the same target. Described as §3.
Experiment [20] addresses T2, 85/88 kDa calcium-independent phospholipase A2 (Homo sapiens). Put plainly: Inhibition of human recombinant calcium-independent PLA2 using PAPA as substrate assessed as reduction in 16:0 LPA formation after 30 mins in presence of equal molar mixture of PAPA/PAPC/PAPE/PAPG/PAPS/PLPC by HPLC-MS analysis. The method in brief: as §2
For experiment [21] the target is unchanged. Put plainly: (§7) Inhibition of human recombinant calcium-independent PLA2 using PAPC as substrate assessed as reduction in 16:0 LPC formation after 30 mins by HPLC-MS analysis. An outline of the steps: as §5
For experiment [22], the target named is T4, 85/88 kDa calcium-independent phospholipase A2. The description is as §7. An outline of the steps:
as §5

Experiment [23] shares this target. Described as §4.
For experiment [24], the target named is T2, 85/88 kDa calcium-independent phospholipase A2 (Homo sapiens). Put plainly: (§8) Inhibition of human recombinant calcium-independent PLA2 using PAPC as substrate assessed as reduction in free [14C]-AA formation after 30 mins by scintillation counting. An outline of the steps:
(§9)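 Radioactive format: iPLA2 hydrolysed PAPC/C12E8 mixed micelles traced with 1-palmitoyl-2-(1-[14C]arachidonoyl) PC. Released [14C]-AA was measured by scintillation counting. Percent inhibition was plotted against log mole fraction or log concentration to derive X1(50) and IC50.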

Experiment [25] deals with T4, 85/88 kDa calcium-independent phospholipase A2. The description is as §8. The method in brief: as §9
The target in experiment [26] is T2, 85/88 kDa calcium-independent phospholipase A2 (Homo sapiens). In words: (§10) Inhibition of human recombinant iPLA2 assessed as reduction in 16:0 LPC formation after 30 mins by HPLC-MS analysis. The method in brief: as §5
In experiment [27] the target is T4, 85/88 kDa calcium-independent phospholipase A2. The description is as §10. The method in brief:
as §5

As for `CCc1c(C(=O)C(N)=O)c2c(OCC(=O)O)cccc2n1Cc1ccccc1`, the XI50 in [1] is 0.19 nM; in [2] it was 0.17 nM; in experiment [5], 0.9 nM. Besides, the values for the XI50 (mole fraction) in [3] and in experiment [4] were 0.0008 and 0.0031 to 0.026, respectively.
For `O=C1NC(=O)C(=Cc2ccc(C(=O)NC[C@@H]3C[C@@H](SC(c4ccccc4)(c4ccccc4)c4ccccc4)CN3C(=O)c3ccccc3C(=O)c3ccc(F)cc3F)cc2)S1`, the XI50 in [6] came to 1.8 nM; in experiment [7] it was 2 nM; in experiment [9], 0.13 nM. The XI50 (mole fraction) in [8] was determined as 0.0023.
As to `CCCCCCCCSCC(=O)C(F)(F)F`, the IC50 in experiment [10] worked out at 83 nM; in experiment [12], 48 nM; in experiment [14] it was 46 nM; in experiment [15] it was 67 nM; in [16] it was 50 nM; in [17], 49 nM. Further, the IC50 in [18] is 63 nM; in experiment [19], 48 nM; in experiment [22] it was 54 nM; in [23], 160 nM; in experiment [25] it was 48 nM; in experiment [27] it was 55 nM. Moreover, the XI50 (mole fraction) in experiment [11] is 7e-05; in [13], 9e-05; in [3] it was 7e-05; in [4] it was 6e-05; in experiment [20], 0.0002; in experiment [21], 8e-05. In addition, the XI50 (mole fraction) in [24] came out at 9e-05; in experiment [26] it was 8e-05. Further, in experiment [7], the XI50 was determined as 0.05 nM.

A word on the IC50: it is the concentration needed to halve the response being measured.

The values above are taken from ChEMBL document CHEMBL4411313, “Substrate-Specific Inhibition Constants for Phospholipase A2 Acting on Unique Phospholipid Substrates in Mixed Micelles and Membranes Using Lipidomics” (J Med Chem, 2019).
